# According to ChEMBL document CHEMBL4406881, “Design, synthesis and biological evaluation of benzoylacrylic acid shikonin ester derivatives as irreversible dual inhibitors of tubulin and EGFR” (Bioorg Med Chem, 2019):
# Calls of active or inactive are those of the source. No cut-off for these calls is given here.
# How the values were obtained:
# A549 [1] = assay: Induction of apoptosis in human A549 cells assessed as early apoptotic cells at 2 uM after 24 hrs by Annexin-V/PI staining based flow cytometry analysis (reference value: 1.15%); assay type: functional
# A549 [2] = assay: Antitumor activity against ip dosed human A549 cells xenografted in Balb/c mouse assessed as inhibition of tumor volume by measuring fold reduction at 4 mg/kg, ip administered once every two days for 32 days relative to untreated control; assay type: functional
# Procedure, shortened: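 Female BALB/c nude mice, 5-6 weeks old, injected in the flank with 6×10^6 A549 cells in 0.1 mL ice-cold PBS. After two weeks, tumours averaging 90 mm³ were allocated by volume to 5 groups of n = 8. Drugs in DMSO were given ip once every two days, 16 doses in total; a DMSO vehicle group served as control. Tumour volume (L×S²/2) and body weight were recorded every two days; mice were killed on day 32.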
# A549 [3] = assay: Induction of apoptosis in human A549 cells assessed as viable cells at 4 uM after 24 hrs by Annexin-V/PI staining based flow cytometry analysis (reference value: 91.4%); assay type: functional; conditions: A549, 24 h, read-out: Activity
# Procedure, shortened: (§1)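 A549 cells seeded overnight at 37 °C, 5% CO2, then exposed to 0, 2, 4, 8 or 12 µM for 24 h (dose series) or 8 µM for 0, 12, 24, 36 h (time series). Harvested, PBS-washed, stained with Annexin V-FITC and PI in binding buffer 15 min at room temperature in the dark, analysed by flow cytometry; three independent experiments.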
# A549 [4] = assay: Induction of apoptosis in human A549 cells assessed as reduction in caspase-9 expression at 2 to 8 uM after 24 hrs by Western blot analysis; assay type: functional, cell-based
# Procedure, shortened: (§2)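 A549 cells in 6-well plates were lysed in RIPA buffer with protease inhibitors on ice for 30 min and cleared at 4 °C. Protein was quantified by BCA, run on SDS-PAGE and transferred to PVDF. Membranes were blocked with milk, probed with primary antibody (1:1000) overnight at 4 °C, then secondary antibody (1:3000-1:5000) 1 h at RT. Detection by ECL; band densitometry normalised to GAPDH (β-actin also used). Three independent experiments.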
# NCI-H460 = assay: Antiproliferative activity against human H460 cells assessed as reduction in cell viability after 24 hrs by MTT assay; assay type: functional, cell-based; conditions: NCI-H460, 24 h
# Procedure, shortened: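 MTT colorimetric assay. Cells in log phase in medium with 10% FBS were seeded at 10⁴ cells/well and left overnight at 37 °C, 5% CO₂ to reattach. Compounds were added at 0.1, 1, 10 and 100 μM in 10% FBS for 24 h. IC50 reported as mean ± SD of three independent experiments.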
# A549 [5] = assay: Cell cycle arrest in human A549 cells assessed as accumulation at G1 phase at 8 uM after 36 hrs by RNAse A/ PI staining based flow cytometric analysis (reference value: 67.69%); assay type: functional
# Procedure, shortened: (§3)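 A549 cells at 5.0×10^4 per well were grown 12 h at 37 °C. Treatment was 0, 2, 4 or 8 µM for 24 h, or 8 µM for 0, 12, 24 or 36 h. Cells were fixed in 70% ethanol at −20 °C for at least 12 h, then stained in PBS with 0.1 mg/mL RNase A and 5 µg/mL PI. At least 10,000 events per sample were collected by flow cytometry to give G0/G1, S and G2/M percentages.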
# A549 [6] = assay: Antitumour activity in ip dosed Balb/c mouse xenografted with human A549 cells assessed as increase in mouse survival at 2 to 4 mg/kg, ip administered once every two days for 32 days; assay type: functional, organism-based
# A549 [7] = assay: Cell cycle arrest in human A549 cells assessed as accumulation at G1 phase at 8 uM after 24 hrs by RNAse A/ PI staining based flow cytometric analysis (reference value: 73.30%); assay type: functional; procedure, shortened: as §3
# A549 [8] = assay: Cell cycle arrest in human A549 cells assessed as accumulation at G2/M phase at 8 uM after 24 hrs by RNAse A/ PI staining based flow cytometric analysis (reference value: 12.65%); assay type: functional; procedure, shortened: as §3
# A549 [9] = assay: Induction of apoptosis in human A549 cells assessed as necrotic cells after at 4 uM 24 hrs by Annexin-V/PI staining based flow cytometry analysis (reference value: 1.81%); assay type: functional; procedure, shortened: as §1
# A549 [10] = assay: Induction of apoptosis in human A549 cells assessed as PARP cleavage expression at 2 to 8 uM after 24 hrs by Western blot analysis; assay type: functional, cell-based
# Procedure, shortened: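 Western blot of A549 cells treated for 24 h. Lysates in RIPA buffer were run on SDS-PAGE and transferred to PVDF. Primary antibody at 1:1000 overnight at 4 °C, secondary antibody at 1:3000-1:5000 for 1 h, ECL detection. Densitometry was normalised to GAPDH; mean ± S.E.M. from three independent experiments.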
# A549 [11] = assay: Cell cycle arrest in human A549 cells assessed as accumulation at G2/M phase at 8 uM after 12 hrs by RNAse A/ PI staining based flow cytometric analysis (reference value: 12.65%); assay type: functional; procedure, shortened: as §3
# A549 [12] = assay: Cell cycle arrest in human A549 cells assessed as accumulation at S phase at 8 uM after 24 hrs by RNAse A/ PI staining based flow cytometric analysis (reference value: 17.23%); assay type: functional; procedure, shortened: as §3
# A549 [13] = assay: Induction of apoptosis in human A549 cells assessed as early apoptotic cells at 8 uM after 24 hrs by Annexin-V/PI staining based flow cytometry analysis (reference value: 2.02%); assay type: functional
# A549 [14] = assay: Induction of apoptosis in human A549 cells assessed as increase in late apoptotic cells at 4 to 12 uM after 12 hrs by PI-staining based flow cytometric analysis; assay type: functional, cell-based
# Procedure, shortened: (§4)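 JC-1 staining of A549 cells treated for 12 h. CCCP-treated wells, 20 min at 37 °C, served as positive control. Collected cells were incubated with JC-1 solution at 37 °C for 30 min, washed, and analysed by flow cytometry for the fraction with high ΔΨm and for PI-positive cells. Results are mean ± S.E.M. of three replicates.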
# [15] = biological target: Epidermal growth factor receptor (Homo sapiens, UniProt P00533); assay: Inhibition of C-terminal His-tagged N-terminal GST-tagged human EGFR (668 to 1210 residues) expressed in baculovirus infected Sf9 cells after 30 mins in presence of gamma-[32p-ATP] binding assay
# Epidermal growth factor receptor, sequence (P00533 whole entry, the tested form may be a part): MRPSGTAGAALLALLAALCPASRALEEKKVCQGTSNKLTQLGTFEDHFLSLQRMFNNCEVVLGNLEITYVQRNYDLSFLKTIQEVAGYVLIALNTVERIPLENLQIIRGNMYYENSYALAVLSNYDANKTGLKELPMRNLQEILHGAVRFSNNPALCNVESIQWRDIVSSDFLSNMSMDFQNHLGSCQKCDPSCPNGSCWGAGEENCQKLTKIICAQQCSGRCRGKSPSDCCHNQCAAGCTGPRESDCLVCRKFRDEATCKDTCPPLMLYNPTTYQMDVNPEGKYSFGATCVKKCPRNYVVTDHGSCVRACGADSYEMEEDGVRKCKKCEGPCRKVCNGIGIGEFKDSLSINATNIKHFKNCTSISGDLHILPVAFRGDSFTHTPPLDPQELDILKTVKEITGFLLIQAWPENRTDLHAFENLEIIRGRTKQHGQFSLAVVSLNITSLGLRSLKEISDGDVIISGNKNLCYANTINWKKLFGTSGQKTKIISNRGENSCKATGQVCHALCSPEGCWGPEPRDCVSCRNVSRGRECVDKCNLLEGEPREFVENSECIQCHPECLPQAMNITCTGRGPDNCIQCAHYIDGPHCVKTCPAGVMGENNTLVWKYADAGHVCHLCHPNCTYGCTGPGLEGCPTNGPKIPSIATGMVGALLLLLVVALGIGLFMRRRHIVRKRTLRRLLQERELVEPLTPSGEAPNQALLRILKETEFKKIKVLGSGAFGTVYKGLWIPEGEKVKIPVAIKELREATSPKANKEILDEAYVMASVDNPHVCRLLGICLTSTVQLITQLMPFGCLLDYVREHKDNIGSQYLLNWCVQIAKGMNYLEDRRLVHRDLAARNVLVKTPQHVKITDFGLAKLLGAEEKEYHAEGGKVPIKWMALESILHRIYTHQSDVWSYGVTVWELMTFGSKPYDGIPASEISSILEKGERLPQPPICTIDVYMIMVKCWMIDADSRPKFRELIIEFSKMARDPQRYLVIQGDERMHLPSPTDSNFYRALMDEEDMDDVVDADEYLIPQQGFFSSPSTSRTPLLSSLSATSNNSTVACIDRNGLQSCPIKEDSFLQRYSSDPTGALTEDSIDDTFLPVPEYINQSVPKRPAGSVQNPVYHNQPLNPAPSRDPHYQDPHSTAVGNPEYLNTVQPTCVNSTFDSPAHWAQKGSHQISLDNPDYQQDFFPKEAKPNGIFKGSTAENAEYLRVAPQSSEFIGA
# A549 [16] = assay: Induction of apoptosis in human A549 cells assessed as necrotic cells after at 2 uM 24 hrs by Annexin-V/PI staining based flow cytometry analysis (reference value: 1.81%); assay type: functional; procedure, shortened: as §1
# A549 [17] = assay: Inhibition of Wnt/beta-catenin signaling pathway in human A549 cells assessed as increase in axin-2 expression by Western blot analysis; assay type: cell-based; procedure, shortened: as §2
# A549 [18] = assay: Induction of apoptosis in human A549 cells assessed as necrotic cells after at 8 uM 24 hrs by Annexin-V/PI staining based flow cytometry analysis (reference value: 2.98%); assay type: functional; procedure, shortened: as §1
# A549 [19] = assay: Induction of apoptosis in human A549 cells assessed as late apoptotic cells at 8 uM after 24 hrs by Annexin-V/PI staining based flow cytometry analysis (reference value: 5.69%); assay type: functional; procedure, shortened: as §1
# A549 [20] = assay: Induction of apoptosis in human A549 cells assessed as high mitochondrial membrane potential at 4 uM after 12 hrs by JC-1 staining-based flow cytometric analysis (reference value: 90.6%); assay type: functional; procedure, shortened: as §4
# A549 [21] = assay: Induction of apoptosis in human A549 cells assessed as reduction in caspase-3 expression at 2 to 8 uM after 24 hrs by Western blot analysis; assay type: functional, cell-based; procedure, shortened: as §2
smiles,measurement,setting,value
CC(C)=CC[C@@H](OC(=O)/C=C\C(=O)c1ccc(F)cc1)C1=CC(=O)c2c(O)ccc(O)c2C1=O,Activity,A549 [1],4.62%
same,fold change (FC),A549 [2],6
same,viability at 4 µM,A549 [3],71.7%
same,Activity,A549 [4],Active
same,IC50,NCI-H460,5.61 µM
same,Activity,A549 [5],30.88%
same,Activity,A549 [6],Active
same,Activity,A549 [7],47.33%
same,Activity,A549 [8],33.75%
same,Activity,A549 [9],0.175%
same,Activity,A549 [10],Active
same,Activity,A549 [11],19.4%
same,Activity,A549 [12],19.66%
same,Activity,A549 [13],31.7%
same,Activity,A549 [14],inactive
same,IC50,[15],0.0227 µM
same,Activity,A549 [16],2.2%
same,inhibition,A549 [17],Dose-dependent effect
same,Activity,A549 [18],3.72%
same,Activity,A549 [19],30.5%
same,Activity,A549 [20],67.8%
same,Activity,A549 [21],Active
